What was measured:
[1] = Inhibition of Nef protein-dependent MHC-1 HLA-A2 down modulation in human CD4 positive T cells transduced with replication defective HIV containing GFP reporter (delta GPE) assessed as restoration of MHC-1 measured after 24 hrs by HLA-A2 staining based flow cytometry; type: cell-based, Human immunodeficiency virus, CD4+ T cell
[2] = Therapeutic ratio, ratio of IC50 for Cytotoxicity against human CD4 positive T cells transduced with replication defective HIV containing GFP reporter (delta GPE) to IC50 for Inhibition of Nef protein-dependent MHC-1 HLA-A2 down modulation in human CD4 positive T cells transduced with replication defective HIV containing GFP reporter (delta GPE); type: toxicity, cell-based; settings: read-out: Ratio IC50
How it was run: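 Primary human CD4+ T cells (PBMC, CD8-depleted, PHA then IL-2 activated) spinoculated with VSV-G-pseudotyped ΔGPE reporter; 48 h later treated with serial dilutions in R10 + 50 U/mL IL-2, top 1000 nM.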

[3] = Neutralization ratio, ratio of IC50 for Inhibition of V-ATPase-dependent lysosomal acidification in human CD4 positive T cells transduced with replication defective HIV containing GFP reporter (delta GPE) to IC50 for Inhibition of Nef protein-dependent MHC-1 HLA-A2 down modulation in human CD4 positive T cells transduced with replication defective HIV containing GFP reporter (delta GPE)
[4] = Cytotoxicity against human CD4 positive T cells transduced with replication defective HIV containing GFP reporter (delta GPE) assessed as cell viability by measuring vital dye uptake incubated for 72 hrs by flow cytometric assay; type: toxicity, cell-based; settings: for CC50 at 72 h: read-out: TC50
How it was run: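 Primary human PBMCs, CD8-depleted, PHA-L (10 ug/mL) then IL-2 activated; donor-matched mock-transduced cells plated 1×10^5/well in R10 with IL-2 (final 50 U/mL), compounds serially diluted from DMSO stocks (top 1000 nM), 72 h.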

[5] = Inhibition of V-ATPase-dependent lysosomal acidification in human CD4 positive T cells transduced with replication defective HIV containing GFP reporter (delta GPE) assessed as fluorescence of pH-sensitive Lysotracker dye incubated for 24 hrs by flow cytometry; type: cell-based; settings: CD4+ T cell
How it was run: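 CD8-depleted PHA/IL-2-activated primary CD4+ T cells spinoculated with VSV-G-pseudotyped HIV ΔGPE, 48 h later plated 1×10^5/well and treated 24 h with serial dilutions (top 1000 nM, final IL-2 50 U/mL).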

CD4+ T cell = settings: Human immunodeficiency virus, dose 0.05-10 nM
[6] = Human immunodeficiency virus 1, CD4+ T cell, 24 h

| SMILES | IC50 [1, 6] | selectivity ratio [2] | Ratio IC50 [3] | also measured |
| --- | --- | --- | --- | --- |
| C/C=C/[C@H]1O[C@@](O)([C@@H](C)[C@H](O)[C@H](C)[C@H]2OC(=O)/C(OC)=C/C(C)=C/[C@@H](C)[C@@H](O)[C@@H](CC)[C@@H](O)[C@H](C)C/C(C)=C/C=C/[C@@H]2OC)C[C@@H](OC(C)=O)[C@@H]1C | 1.2 nM | 5.8 | 5.6 | – |
| CO/C1=C\C(C)=C\[C@@H](C)C(=O)[C@@H](C)C/C(C)=C/C=C/[C@H](OC)[C@@H]([C@@H](C)[C@@H](O)[C@H](C)[C@@]2(O)C[C@@H](O)[C@H](C)[C@@H](C(C)C)O2)OC1=O | – | – | – | IC50 ([1]; cd4+ t cell): > 1000 nM |
| C/C=C/C=C/[C@H]1O[C@@](O)([C@@H](C)[C@H](O)[C@H](C)[C@H]2OC(=O)/C(OC)=C/C(C)=C/[C@@H](C)[C@@H](O)[C@@H](C)C/C(C)=C/C=C/[C@@H]2OC)C[C@@H](O[C@H]2C[C@@H](O)[C@H](O)[C@@H](C)O2)[C@@H]1C | – | – | – | CC50 at 72 h [4]: 1.3 nM |
| CO/C1=C\C(C)=C\[C@@H](C)[C@@H](O)[C@@H](C)C/C(C)=C/C=C/[C@H](OC)[C@@H]([C@@H](C)[C@@H](O)[C@H](C)[C@H]2C[C@@H](OC)[C@H](C)[C@@H](C(C)C)O2)OC1=O | 20 nM | 1.4 | 2.7 | – |
| CC[C@H]1OC(=O)[C@H](C)[C@@H](O[C@@H]2O[C@H](C)C[C@H](N(C)C)[C@H]2O)[C@@H](C)C[C@@H](C)C(=O)/C=C/[C@H]1C | > 1000 nM | – | – | IC50 [5]: > 1000 nM; IC50 at 72 h [4]: > 1000 nM |
| C/C=C/[C@H]1O[C@@](O)([C@@H](C)[C@H](O)[C@H](C)[C@H]2OC(=O)/C(OC)=C/C(C)=C/[C@@H](C)[C@@H](O)[C@@H](CC)[C@@H](OC(C)=O)[C@H](C)C/C(C)=C/C=C/[C@@H]2OC)C[C@@H](O[C@H]2C[C@@H](OC(C)=O)[C@H](OC(C)=O)[C@@H](C)O2)[C@@H]1C | 2.8 nM | 1.8 | 3.6 | – |
| CO[C@H]1/C=C/O[C@@]2(C)Oc3c(C)c(O)c4c(O)c(c(/C=N/N5CCN(C)CC5)c(O)c4c3C2=O)NC(=O)/C(C)=C\C=C\[C@H](C)[C@H](O)[C@@H](C)[C@@H](O)[C@@H](C)[C@H](OC(C)=O)[C@@H]1C [RIFAMPIN] | > 1000 nM | – | – | IC50 [5]: > 1000 nM; IC50 at 72 h [4]: > 1000 nM |
| CCCCC(=O)O[C@@H]1C[C@](O)([C@@H](C)[C@H](O)[C@H](C)[C@H]2OC(=O)/C(OC)=C/C(C)=C/[C@@H](C)[C@@H](O)[C@@H](C)C/C(C)=C/C=C/[C@@H]2OC)O[C@H](C(C)C)[C@H]1C | 37 nM | 1.4 | 1.5 | – |
| C/C=C/[C@H]1O[C@@](O)([C@@H](C)[C@H](O)[C@H](C)[C@H]2OC(=O)/C(OC)=C/C(C)=C/[C@@H](C)[C@@H](O)[C@@H](C)[C@@H](O)[C@H](C)C/C(C)=C/C=C/[C@@H]2OC)C[C@@H](O[C@H]2C[C@@H](OC(C)=O)[C@H](OC(N)=O)[C@@H](C)O2)[C@@H]1C | 0.66 nM | 8 | 21 | – |
| C/C=C/[C@H]1O[C@@H]([C@@H](C)[C@H](O)[C@H](C)[C@H]2OC(=O)/C(OC)=C/C(C)=C/[C@@H](C)[C@@H](O)[C@@H](CC)[C@@H](O)[C@H](C)C/C(C)=C/C=C/[C@@H]2O)C[C@@H](O)[C@@H]1C | 400 nM | – | – | – |
| C/C=C/[C@H]1O[C@@H]([C@@H](C)[C@H](O)[C@H](C)[C@H]2OC(=O)/C(OC)=C/C(C)=C/[C@@H](C)[C@@H](O)[C@@H](CC)[C@@H](O)[C@H](C)C/C(C)=C/C=C/[C@@H]2OC)C[C@@H](O)[C@@H]1C | 4.5 nM | – | – | – |
| C/C=C/[C@H]1O[C@@](O)([C@@H](C)[C@H](O)[C@H](C)[C@H]2OC(=O)/C(OC)=C/C(C)=C/[C@@H](C)[C@@H](O)[C@@H](CC)[C@@H](OC(C)=O)[C@H](C)C/C(C)=C/C=C/[C@@H]2OC)C[C@@H](OC(C)=O)[C@@H]1C | 3.6 nM | 2.5 | 5.4 | – |
| CCCCCCCCC(=O)O[C@@H]1C[C@](O)([C@@H](C)[C@H](O)[C@H](C)[C@H]2OC(=O)/C(OC)=C/C(C)=C/[C@@H](C)[C@@H](O)[C@@H](C)C/C(C)=C/C=C/[C@@H]2OC)O[C@H](C(C)C)[C@H]1C | 130 nM | 1.1 | 1.2 | – |
| CO/C1=C\C(C)=C\[C@@H](C)C(=O)[C@@H](C)C/C(C)=C/C=C/[C@H](OC)[C@@H]([C@@H](C)[C@@H](O)[C@H](C)[C@@]2(O)CC(=O)[C@H](C)[C@@H](C(C)C)O2)OC1=O | – | – | – | IC50 ([1]; cd4+ t cell): > 1000 nM |
| C/C=C/[C@H]1O[C@@](O)([C@@H](C)[C@H](O)[C@H](C)[C@H]2OC(=O)/C(OC)=C/C(C)=C/[C@@H](C)[C@@H](O)[C@@H](CC)[C@@H](O)[C@H](C)C/C(C)=C/C=C/[C@@H]2OC)C[C@@H](O[C@H]2C[C@@H](OC(C)=O)[C@H](OC(N)=O)[C@@H](C)O2)[C@@H]1C | – | 8.5 | – | – |
| CO/C1=C\C(C)=C\[C@@H](C)[C@@H](O)[C@@H](C)C/C(C)=C/C=C/[C@H](OC)[C@@H]([C@@H](C)[C@@H](O)[C@H](C)[C@@]2(O)C[C@@H](O[C@@H]3O[C@@H](C)[C@H](O)[C@@H](O)[C@H]3OC)[C@H](C)[C@@H](C(C)C)O2)OC1=O | – | – | – | CC50 at 72 h [4]: 1.4 nM |
| CO/C1=C\C(C)=C\[C@@H](C)[C@@H](O)[C@@H](C)C/C(C)=C/C=C/[C@H](OC)[C@@H]([C@@H](C)[C@@H](O)[C@H](C)[C@@]2(O)C[C@@H](OC(=O)c3ccccc3)[C@H](C)[C@@H](C(C)C)O2)OC1=O | – | – | – | IC50 [5]: 128 nM |
| CO/C1=C\C(C)=C\[C@@H](C)[C@@H](O)[C@@H](C)C/C(C)=C/C=C/[C@H](OC)[C@@H]([C@@H](C)[C@@H](O)[C@H](C)[C@H]2C[C@@H](O)[C@H](C)[C@@H](C(C)C)O2)OC1=O | 34 nM | 1.4 | 4.1 | – |
| CNC(=O)O[C@@H](CC(C)C)c1nc([C@H]2OC(=O)/C(C)=C/C/C(C)=C/[C@@H](O)[C@@H](C)\C=C(C)/C=C(C)\C=C\[C@@H](O)[C@H](C)[C@H](OC)/C(C)=C/C=C/[C@@H]2C)cs1 [ARCHAZOLID A] | – | – | – | IC50 ([1]; cd4+ t cell): 0.47 nM |
| C/C=C/[C@H]1O[C@@](O)([C@@H](C)[C@H](O)[C@H](C)[C@H]2OC(=O)/C(OC)=C/C(C)=C/[C@@H](C)[C@@H](O)[C@@H](CC)[C@@H](O)[C@H](C)C/C(C)=C/C=C/[C@@H]2OC)C[C@@H](O[C@H]2C[C@@H](OC(C)=O)[C@H](OC(C)=O)[C@@H](C)O2)[C@@H]1C | 0.72 nM | 1.8 | 4.2 | – |
| C=C/C=C/C(=O)O[C@@H]1C[C@](O)([C@@H](C)[C@H](O)[C@H](C)[C@H]2OC(=O)/C(OC)=C/C(C)=C/[C@@H](C)[C@@H](O)[C@@H](C)C/C(C)=C/C=C/[C@@H]2OC)O[C@H](C(C)C)[C@H]1C | 17 nM | 1.4 | 1.5 | – |
| C/C=C/[C@H]1O[C@@](O)([C@@H](C)[C@H](O)[C@H](C)[C@H]2OC(=O)/C(OC)=C/C(C)=C/[C@@H](C)[C@@H](O)[C@@H](CC)[C@@H](OC(C)=O)[C@H](C)C/C(C)=C/C=C/[C@@H]2OC)C[C@@H](O[C@H]2C[C@@H](OC(C)=O)[C@H](OC(N)=O)[C@@H](C)O2)[C@@H]1C | – | – | – | inhibition (CD4+ T cell): Dose-Dependent Effect |
| COc1cc2c(O)c3c(c(-c4ccc5c(c4)OCO5)c2cc1OC)C(=O)OC3 [DIPHYLLIN] | > 1000 nM | – | – | IC50 [5]: > 1000 nM; IC50 at 72 h [4]: > 1000 nM |
| CO/C1=C\C(C)=C\[C@@H](C)[C@@H](O)[C@@H](C)C/C(C)=C/C=C/[C@H](OC)[C@@H]([C@@H](C)[C@@H](O)[C@H](C)[C@H]2C=C(O)[C@H](C)[C@@H](C(C)C)O2)OC1=O | 140 nM | 1.6 | 2.6 | – |
| CC[C@H]1OC(=O)C(C)C(O)[C@@H](C)C[C@@H](C)C(=O)/C=C/[C@H]1C (stereo partly drawn) | 350 nM | – | – | IC50 [5]: 1720 nM; IC50 at 72 h [4]: 140 nM |
| CO/C1=C\C(C)=C\[C@@H](C)[C@@H](O)[C@@H](C)C/C(C)=C/C=C/[C@H](OC)[C@@H]([C@@H](C)[C@@H](O)[C@H](C)[C@@]2(OC)C[C@@H](O)[C@H](C)[C@@H](C(C)C)O2)OC1=O | 12 nM | 1.2 | 2.3 | – |

— ChEMBL document CHEMBL5528081 (J Med Chem, 2024)
